Measured values of several laboratories.
Protocols differ between the studies behind these lines.
Observed: metabolic stability
Species: rat

C[C@]12CC[C@H]3[C@@H](CCC4=CC(=O)CC[C@@]43C)[C@@H]1CC[C@@H]2O  scaled CLint (liver microsomes; 1 µM, pH 7.4): 2500 mL/min/kg
C[C@]12CC[C@H]3[C@@H](CCC4=CC(=O)CC[C@@]43C)[C@@H]1CC[C@@H]2O  microsomal CLint (liver microsomes): 893 µL/min/mg
O=c1[nH]c2ccccc2n1C1CCN(CCCC(c2ccc(F)cc2)c2ccc(F)cc2)CC1  microsomal CLint (liver microsomes; 100 ng/mL): 8.7 µL/min/mg
O=C1CCC(N2Cc3c(ccc4c3OCC43CCN(Cc4ccccc4)CC3)C2=O)C(=O)N1 (centres unmarked)  scaled CLint (liver microsomes; 1 µM): 22 mL/min/kg
Cc1[nH]c(C)c(S(=O)(=O)Nc2ccc(S(F)(F)(F)(F)F)cc2)c1C(=O)N1CCC(F)(F)C1  microsomal CLint (liver microsomes): 39 µL/min/mg
CC(C)CC(=O)OC[C@H]1O[C@@](C#N)(c2ccc3c(N)ncnn23)[C@H](O)[C@@H]1O  hepatocyte CLint (hepatocytes; 5 µM): > 318 µL/min/10⁶ cells
Cc1[nH]c(C)c(S(=O)(=O)Nc2ccc(S(=O)(=O)F)c(Cl)c2)c1C(=O)N1CCC(F)(F)C1  microsomal CLint (liver microsomes): 63.7 µL/min/mg
NCCOCC(=O)N1CCCC(C(=O)NCc2nc(-c3ccc(-c4ccc(F)cc4)cc3)cs2)C1 (centres unmarked)  scaled CLint (liver microsomes): < 7 mL/min/kg
